MT1-MMP txn act: MT1-MMP promoter transcription activation; activation factor at 10 µM; HT1080 MT1-MMP promoter luciferase reporter, luminescence, overnight; stronger effect = higher value; 0.16% of 86,000 active;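 active means activation factor of at least 2 for MT1-MMP transcription at 10 µM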
Jurkat tox 60K: cytotoxic compounds reducing Jurkat cell viability | Jurkat E6.1 viability, ATP luminescence, 48 h | inhibition, % at 4 µM | 1.2% of 56,000 active | AID 463;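 active means inhibition above the mean inhibition of all tested compounds plus 3 SD, cut at about 28% in these data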
SF1 activator: SF-1 (human) activation. Q13285. CHO-K1 Gal4-SF-1 LBD luciferase reporter; % increase over DMSO SF-1-specific signal. activation, % at 10 µM. 1.9% of 65,000 active. AID 522;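 active means activation above the mean activation of all tested compounds plus 3 SD, cut at about 50% in these data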
Target sequence (Q13285 whole entry, looked up, the tested form may be a part): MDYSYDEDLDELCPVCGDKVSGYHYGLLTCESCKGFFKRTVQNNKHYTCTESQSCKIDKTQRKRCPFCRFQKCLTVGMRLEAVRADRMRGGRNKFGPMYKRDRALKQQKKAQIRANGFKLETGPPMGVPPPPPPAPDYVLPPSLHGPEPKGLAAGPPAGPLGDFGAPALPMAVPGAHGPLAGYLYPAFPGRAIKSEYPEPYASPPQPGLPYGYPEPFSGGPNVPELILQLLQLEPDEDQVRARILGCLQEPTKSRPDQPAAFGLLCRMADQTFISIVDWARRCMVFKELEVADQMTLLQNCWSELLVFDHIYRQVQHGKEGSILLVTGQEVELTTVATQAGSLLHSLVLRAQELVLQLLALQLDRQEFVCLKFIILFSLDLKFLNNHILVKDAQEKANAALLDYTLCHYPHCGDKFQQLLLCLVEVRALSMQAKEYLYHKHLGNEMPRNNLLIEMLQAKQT
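Assay system: CHO-K1 cells co-transfected with Gal4 DBD–human SF-1 LBD, 5xGal4 luciferase reporter / Input: 4,000 cells per well / Incubation: 20 h compound exposure at 37 °C after 1 h cell settling / Detection: SteadyLite luciferase luminescence / Control set: DMSO negative control and −SF1 background wells / Replication: one test per compound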
RORA act: RORA (human) activation; CHO-K1 Gal4-RORA LBD luciferase reporter, luminescence; percent increase over mock-subtracted basal signal; activation, % at 10 µM; AID 560; P35398; 1.5% of 65,000 active;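 active means activation above the mean of all tested compounds plus 3 SD, cut at about 49% in these data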
HEK293 NFkB inh: inhibitors of the PMA/ionomycin-induced NF-kB reporter in HEK293 cells. HEK-293 NF-kB luciferase reporter, luminescence. 0.21% of 62,000 active. inhibition, % at 3 µM;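 active means inhibition above the mean of all tested compounds plus 3 SD, cut at about 40% in these data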
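System – HEK-293 cells with stable firefly luciferase reporter driven by four HIV NF-kB elements · Doses – one dose, 3 µM · Schedule – 1 h compound pre-incubation, 16 h PMA/ionomycin at 37 °C · Technique – luminescence from luciferase substrate reagent · Measure – percent inhibition normalized per plate to DMSO and reference-inhibitor controls · Replicates – tested once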
Large screens that a line does not name were inactive. Only some compounds are listed: those with a hit (about 2.9% of all), similar ones and a draw of the others.

Cc1cccc(C(=O)N2CCN(c3ccc(C(F)(F)F)cn3)CC2)c1C	none (no result: Jurkat tox 60K, SF1 activator, RORA act, HEK293 NFkB inh)
Nc1c(C(=O)c2ccccc2)oc2ccc(Br)cc12	SF1 activator 140.1, RORA act 52.6
CN1CCN(c2ccc(C(=O)c3ccc(F)cc3)cc2)CC1	RORA act 61
COc1cc(OC)cc(-c2nc3cc(C)ccc3o2)c1	SF1 activator 72.4, RORA act 57.0
CN(C)S(=O)(=O)c1ccc(NC(=O)c2c(F)cccc2Cl)cc1	none (no result: Jurkat tox 60K, SF1 activator, RORA act, HEK293 NFkB inh)
COc1cc(C(=O)Nc2ccc3c(c2)OCO3)ccc1-n1cnnn1	none
C=CCOC(=O)c1[nH]c2c(c1C)C(=O)CC(c1cc(OC)c(OC)c(OC)c1)C2 (stereo not drawn)	Jurkat tox 60K 43 (no result: MT1-MMP txn act)
Cc1c(C(=O)N2CCCCC2)oc2ccc(S(=O)(=O)N3CC(C)CC(C)C3)cc12 (stereo not drawn)	Jurkat tox 60K 32
Cc1sc2ncnc(Sc3nnc4sc5ccccc5n34)c2c1C	none (no result: Jurkat tox 60K)
Clc1ccccc1OCCn1cnc2ccccc21	RORA act 51.1
CCS(=O)(=O)c1ccc2oc(Nc3ccccc3C)nc2c1	SF1 activator 66
COc1ccc(NS(=O)(=O)c2cc(OC)ccc2NC(=O)c2cc(C)oc2C)cc1	Jurkat tox 60K 94
COc1ccc(OCC(=O)Nc2cccc(-c3nc4ccccc4o3)c2)cc1	RORA act 56.7
Cc1cccn2cc(-c3ccccc3)nc12	RORA act 75.8
O=C(Nc1cccc(Br)c1)c1ccn[nH]1	RORA act 54
CCn1c(N)c(C(=O)Nc2ccccc2C(=O)OC)sc1=S	none
CCOC(=O)N1CCN(c2c(F)cc3[nH]c(=S)[nH]c3c2Br)CC1	Jurkat tox 60K 85
Cc1cc(NO)nc(-c2ccc(Br)cc2)n1	Jurkat tox 60K 33.9, SF1 activator 63.9, RORA act 59.3
CC1CCc2c(sc(NC(=O)c3noc4c3CCCC4)c2C(N)=O)C1 (stereo not drawn)	SF1 activator 50, RORA act 101
COCCNC(=O)C1(CC(C)C)C=CCN1C(C)=O (stereo not drawn)	none (no result: Jurkat tox 60K, SF1 activator, RORA act, HEK293 NFkB inh)
Cc1cc(NCCCN2CCOCC2)n2ncc(-c3ccccc3)c2n1	SF1 activator 107, RORA act 54
CCCOC(=O)Nc1nc2ccccc2o1	SF1 activator 58
Cc1sc(NC(=O)CN2CCN(c3ccccn3)CC2)c(C#N)c1C	none
COc1ccccc1-c1noc(-c2ccccc2)n1	SF1 activator 65
Cc1ccc(-n2ncc3c(NCc4ccccn4)ncnc32)c(C)c1	none
COc1ccccc1C1c2c(oc3ccc(Cl)cc3c2=O)C(=O)N1c1cc(C)on1 (stereo not drawn)	none
C#CCN(Cc1ccccc1)C(=O)/C=C/c1ccccc1	none (no result: Jurkat tox 60K, SF1 activator, RORA act, HEK293 NFkB inh)
CCOC(=O)c1sc(NC(=O)CCn2nnc3ccccc32)c(C(=O)OCC)c1C	none
O=C(Nc1ccon1)c1cc2ccccc2oc1=O	none (no result: Jurkat tox 60K, SF1 activator, RORA act, HEK293 NFkB inh)
Cc1ccc(NC(=O)c2nnn(-c3cc(C)cc(C)c3)c2N)cc1	SF1 activator 70, RORA act 66
COc1cccc(C2=CC(c3cccc(OC)c3OC)n3nnnc3N2)c1 (stereo not drawn)	Jurkat tox 60K 67
CC(=O)c1c(N2CCN(Cc3ccccc3)CC2)[nH]c(-c2ccccc2)nc1=S	Jurkat tox 60K 38
COC(=O)c1ccccc1NC(=O)CSc1nc(O)cc(=O)n1C1CCCC1	none
Cn1c(C(=O)N2CCc3ccccc3C2)cc2oc3ccccc3c21	SF1 activator 57.4
Cn1c(SCC(=O)N2CCN(c3ccccc3)CC2)nnc1-c1c[nH]c2ccccc12	none
Cn1c(SCc2c(F)cccc2Cl)nnc1-c1cccs1	SF1 activator 58, RORA act 102
CCOC(=O)N1CCN(C(=O)C2CCCN(c3nc4ccc(OCC)cc4s3)C2)CC1 (stereo not drawn)	none
CCCn1c(C)cc(C(=O)COc2ncnc3sccc23)c1C	SF1 activator 53
CCOc1ccc(-c2nnc(-c3ccco3)o2)cc1OCC	MT1-MMP txn act 2.1
COc1ccc(Nc2cc(C)nc3ncnn23)c(OC)c1	none
CN1C[C@@H]2C(c3ccc(Cl)nc3)C3(c4ccccc4)CC2(C3)[C@H]1c1ccccc1 (stereo partly drawn)	none (no result: Jurkat tox 60K, SF1 activator, RORA act, HEK293 NFkB inh)
Cc1cc(C)cc(-c2nc(-c3ccncc3)no2)c1	SF1 activator 90
Cc1ccc2nc(-c3ccccc3)cn2c1	HEK293 NFkB inh 70.8
Oc1c(C=Nc2cccnc2)sc2ccccc12	none (no result: Jurkat tox 60K, HEK293 NFkB inh)
CNC(=O)C(=O)NCCc1ccc(Cl)cc1	none (no result: Jurkat tox 60K, SF1 activator, RORA act, HEK293 NFkB inh)
O=C(CCNc1ccc(F)c(Cl)c1)c1ccco1	Jurkat tox 60K 65.3
O=C(Cn1cccc1)NCc1cccs1	none
CSC1=NCCN1C(=O)c1c(F)cccc1F	none
COc1cc(NC(=O)c2cccc3c2C(=O)N(Cc2cccnc2)C3)cc(OC)c1OC	HEK293 NFkB inh 58
Cc1cccc(-n2ncc3c(NCc4cccnc4)ncnc32)c1	SF1 activator 56, RORA act 73
CCOc1ccc(-c2nc(CSCC(=O)NCc3ccco3)c(C)o2)cc1	HEK293 NFkB inh 83.1
CC(=O)c1c(N2CCCC2)[nH]c(-c2ccccc2)nc1=S	none (no result: Jurkat tox 60K, SF1 activator, RORA act, HEK293 NFkB inh)
CCOC(=O)c1[nH]c(C)c(C(=O)Nc2cc(OC)ccc2OC)c1C	Jurkat tox 60K 80
CCOC(=O)C1=C(N)n2c(s/c(=C\c3cccs3)c2=O)=C(C(=O)OCC)C1c1cccs1 (stereo not drawn)	Jurkat tox 60K 85.6
COc1ccc(NS(=O)(=O)c2cc(C)ccc2C)cc1	Jurkat tox 60K 74
CCN(C(=O)c1cc2cc(OC)ccc2oc1=O)c1ccccc1	none
Cc1ccc(S(=O)(=O)C2(C(=O)Nc3cccc(F)c3)CC2)cc1	none
Brc1cccc(-c2nc(-c3ccncc3)no2)c1	SF1 activator 60
N=C1C(c2nc3ccccc3s2)=C(O)CN1Cc1ccco1	SF1 activator 52
O=C1CC(N2CCN(c3ccc(S(=O)(=O)N4CCCC4)cc3)CC2)C(=O)N1c1ccc(F)cc1 (stereo not drawn)	none
O=C(CSc1nnnn1C1CCCC1)NCc1ccccc1	none (no result: Jurkat tox 60K, SF1 activator, RORA act, HEK293 NFkB inh)
Cc1ccc(NC(=O)c2cc(N(C)C)ccc2[P+](=O)O)cc1	RORA act 69 (no result: Jurkat tox 60K)
COc1cccc(C2C=C(c3ccc(OC)cc3OC)Nc3nnnn32)c1 (stereo not drawn)	Jurkat tox 60K 41
CC(C)C(=O)Nc1cccc(-c2nc3ccccc3o2)c1	SF1 activator 51.6
CC(C)CC(c1nnnn1Cc1ccccc1)N1CCN(C(=O)c2ccco2)CC1 (stereo not drawn)	none
COc1cccc(N2CCN(C(=O)CN(C)S(=O)(=O)c3ccc4c(c3)CCC(=O)N4)CC2)c1	none
CCOc1cc(-c2nnc(-c3ccco3)o2)cc(OCC)c1OCC	none
Nc1cnn(C2CCCO2)c(=O)n1 (stereo not drawn)	none

From PubChem BioAssay
